Laboratory results as given in ChEMBL document CHEMBL5678815 (Clin Cancer Res, 2017).
Active and inactive are the calls of the source. The calls are words filed in the database; no cut-off is given here.

Key:
[1] = target: AP2-associated protein kinase 1 (Homo sapiens) (UniProt Q2M2I8); assay: Inhibition of human AAK1 assessed as remaining activity at 1 uM by ATP-competition binding assay relative to control
Summary of the method: (§1)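 KINOMEscan ATP-site-dependent competition binding panel of 395 human kinases, with compound tested at 1 μM. Binding is reported as remaining signal relative to control.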

[2] = target: Dual specificity protein kinase CLK1 (Homo sapiens) (UniProt P49759); assay: Inhibition of human CLK1 assessed as remaining activity at 1 uM by ATP-competition binding assay relative to control; summary of the method: as §1
[3] = target: Casein kinase I isoform alpha-like (Homo sapiens) (UniProt Q8N752); assay: Inhibition of human CSNK1A1L assessed as remaining activity at 1 uM by ATP-competition binding assay relative to control; summary of the method: as §1
[4] = target: Dual specificity tyrosine-phosphorylation-regulated kinase 1B (Homo sapiens) (UniProt Q9Y463); assay: Inhibition of human DYRK1B assessed as remaining activity at 1 uM by ATP-competition binding assay relative to control; summary of the method: as §1
[5] = target: Epidermal growth factor receptor (Homo sapiens) (UniProt P00533); assay: Inhibition of human EGFR assessed as remaining activity at 1 uM by ATP-competition binding assay relative to control; summary of the method: as §1
[6] = system: Epidermal growth factor receptor (Homo sapiens), P00533 [UNDEFINED MUTATION]; assay: Inhibition of human EGFR E746-A750del mutant assessed as remaining activity at 1 uM by ATP-competition binding assay relative to control
Summary of the method: (§2)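 KINOMEscan ATP-site-dependent competition binding assay across a 395-kinase human panel including mutants; compound tested at 1μM; binding expressed relative to control signal.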

[7] = system: Epidermal growth factor receptor (Homo sapiens), P00533 [L858R,T790M]; assay: Inhibition of human EGFR L858R/T790M mutant assessed as remaining activity at 1 uM by ATP-competition binding assay relative to control; summary of the method: as §2
[8] = target: Ephrin type-A receptor 7 (Homo sapiens) (UniProt Q15375); assay: Inhibition of human EPHA7 assessed as remaining activity at 1 uM by ATP-competition binding assay relative to control; summary of the method: as §1
[9] = target: Mitogen-activated protein kinase 6 (Homo sapiens) (UniProt Q16659); assay: Inhibition of human ERK3 assessed as remaining activity at 1 uM by ATP-competition binding assay relative to control
Summary of the method: (§3)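 Single-point profiling at 1μM in an ATP-site-dependent competition binding assay across a panel of 395 human kinases, including mutant forms. The read-out is kinase binding signal in the presence of test agent, expressed as inhibition relative to the control signal. This screen assessed noncovalent binding interactions.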

[10] = target: Tyrosine-protein kinase Fes/Fps (Homo sapiens) (UniProt P07332); assay: Inhibition of human FES assessed as remaining activity at 1 uM by ATP-competition binding assay relative to control; summary of the method: as §3
[11] = system: Receptor-type tyrosine-protein kinase FLT3 (Homo sapiens), P36888 [D835H]; assay: Inhibition of human FLT3 D835H mutant assessed as remaining activity at 1 uM by ATP-competition binding assay relative to control; summary of the method: as §3
[12] = target: Tyrosine-protein kinase Lck (Homo sapiens) (UniProt P06239); assay: Inhibition of human LCK assessed as remaining activity at 1 uM by ATP-competition binding assay relative to control; summary of the method: as §3
[13] = target: Leukocyte tyrosine kinase receptor (Homo sapiens) (UniProt P29376); assay: Inhibition of human LTK assessed as remaining activity at 1 uM by ATP-competition binding assay relative to control; summary of the method: as §3
[14] = target: Serine/threonine-protein kinase 4 (Homo sapiens) (UniProt Q13043); assay: Inhibition of human MST1 assessed as remaining activity at 1 uM by ATP-competition binding assay relative to control; summary of the method: as §3
[15] = target: Serine/threonine-protein kinase PAK 2 (Homo sapiens) (UniProt Q13177); assay: Inhibition of human PAK2 assessed as remaining activity at 1 uM by ATP-competition binding assay relative to control; summary of the method: as §3
[16] = target: Serine/threonine-protein kinase PAK 3 (Homo sapiens) (UniProt O75914); assay: Inhibition of human PAK3 assessed as remaining activity at 1 uM by ATP-competition binding assay relative to control; summary of the method: as §3
[17] = target: Serine/threonine-protein kinase PAK 6 (Homo sapiens) (UniProt Q9NQU5); assay: Inhibition of human PAK6 assessed as remaining activity at 1 uM by ATP-competition binding assay relative to control; summary of the method: as §3
[18] = target: Serine/threonine-protein kinase PRP4 homolog (Homo sapiens) (UniProt Q13523); assay: Inhibition of human PRP4 assessed as remaining activity at 1 uM by ATP-competition binding assay relative to control
Summary of the method: (§4)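 Single-concentration (1 μM) screen in an ATP-site-dependent competition binding assay (KINOMEscan, outsourced) covering 395 human kinases, mutants included. Non-covalent binding was read as the remaining signal relative to the control signal.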

[19] = target: Serine/threonine-protein kinase RIO2 (Homo sapiens) (UniProt Q9BVS4); assay: Inhibition of human RIOK2 assessed as remaining activity at 1 uM by ATP-competition binding assay relative to control; summary of the method: as §4
[20] = target: cGMP-dependent protein kinase 1 (Homo sapiens) (UniProt Q13976); assay: Inhibition of human PRKG1 assessed as remaining activity at 1 uM by ATP-competition binding assay relative to control; summary of the method: as §4
[21] = target: Non-receptor tyrosine-protein kinase TNK1 (Homo sapiens) (UniProt Q13470); assay: Inhibition of human TNK1 assessed as remaining activity at 1 uM by ATP-competition binding assay relative to control; summary of the method: as §4
[22] = target: NT-3 growth factor receptor (Homo sapiens) (UniProt Q16288); assay: Inhibition of human TRKC assessed as remaining activity at 1 uM by ATP-competition binding assay relative to control; summary of the method: as §4
[23] = target: Tyrosine-protein kinase Yes (Homo sapiens) (UniProt P07947); assay: Inhibition of human YES assessed as remaining activity at 1 uM by ATP-competition binding assay relative to control; summary of the method: as §4
Splenocyte = assay: In vivo inhibition of BCR signaling in female […] mouse assessed as change in phospho-S6 expression at 25 mg/kg, po administered and measured after stimulation with anti-IgM for 18 h by flow cytometry analysis; assay type: functional, organism-based
Summary of the method: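 Female C57BL/6 mice (5/group) received vehicle or 25 mg/kg drug by oral gavage at time zero, with spleens taken at time points from 3 to 24 h. Splenocytes were stimulated ex vivo with goat anti-mouse IgM at 10μg/mL for 18 h at 37°C in 5% CO2, then Fc-blocked and stained for CD19 plus CD69, CD86 or phospho-S6(S235/236), with 7-AAD to exclude dead cells. Read-out was flow cytometry on >5,000 gated CD19+ cells, compared with vehicle.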

[24] = Antileukemic activity against human CLL mononuclear cells xenografted NSG mouse assessed as change in blood cells at 0.16 mg/ml preadministered with compound via drinking water and measured after 3 weeks by flow cytometry analysis relative to control; assay type: functional, CLL mononuclear cell
Summary of the method: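 Primary CLL patient mononuclear cells (1 × 10^8 per mouse) engrafted into NSG mice on day 0 after busulfan priming on day −1. Vehicle or drug was given in drinking water from day −1. Mice were killed 3 weeks after engraftment; spleens homogenized, filtered and RBC-lysed; whole blood collected. Six patients, 2–5 mice per patient; paired t-test per patient.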

Chain of Serine/threonine-protein kinase 4 (Homo sapiens) (Q13043 whole entry): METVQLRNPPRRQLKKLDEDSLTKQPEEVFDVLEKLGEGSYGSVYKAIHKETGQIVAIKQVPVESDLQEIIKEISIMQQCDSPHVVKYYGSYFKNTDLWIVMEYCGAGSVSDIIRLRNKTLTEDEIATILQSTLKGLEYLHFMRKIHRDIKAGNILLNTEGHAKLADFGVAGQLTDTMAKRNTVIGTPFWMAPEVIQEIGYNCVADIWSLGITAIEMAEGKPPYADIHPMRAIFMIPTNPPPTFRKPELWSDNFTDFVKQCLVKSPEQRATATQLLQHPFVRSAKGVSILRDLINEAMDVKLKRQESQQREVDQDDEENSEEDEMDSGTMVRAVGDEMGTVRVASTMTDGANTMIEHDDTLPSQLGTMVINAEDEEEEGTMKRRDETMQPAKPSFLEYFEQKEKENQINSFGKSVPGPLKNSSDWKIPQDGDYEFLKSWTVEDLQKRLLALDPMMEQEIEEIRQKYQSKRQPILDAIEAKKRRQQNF
Chain of NT-3 growth factor receptor (Homo sapiens) (Q16288 32-839 limits assumed): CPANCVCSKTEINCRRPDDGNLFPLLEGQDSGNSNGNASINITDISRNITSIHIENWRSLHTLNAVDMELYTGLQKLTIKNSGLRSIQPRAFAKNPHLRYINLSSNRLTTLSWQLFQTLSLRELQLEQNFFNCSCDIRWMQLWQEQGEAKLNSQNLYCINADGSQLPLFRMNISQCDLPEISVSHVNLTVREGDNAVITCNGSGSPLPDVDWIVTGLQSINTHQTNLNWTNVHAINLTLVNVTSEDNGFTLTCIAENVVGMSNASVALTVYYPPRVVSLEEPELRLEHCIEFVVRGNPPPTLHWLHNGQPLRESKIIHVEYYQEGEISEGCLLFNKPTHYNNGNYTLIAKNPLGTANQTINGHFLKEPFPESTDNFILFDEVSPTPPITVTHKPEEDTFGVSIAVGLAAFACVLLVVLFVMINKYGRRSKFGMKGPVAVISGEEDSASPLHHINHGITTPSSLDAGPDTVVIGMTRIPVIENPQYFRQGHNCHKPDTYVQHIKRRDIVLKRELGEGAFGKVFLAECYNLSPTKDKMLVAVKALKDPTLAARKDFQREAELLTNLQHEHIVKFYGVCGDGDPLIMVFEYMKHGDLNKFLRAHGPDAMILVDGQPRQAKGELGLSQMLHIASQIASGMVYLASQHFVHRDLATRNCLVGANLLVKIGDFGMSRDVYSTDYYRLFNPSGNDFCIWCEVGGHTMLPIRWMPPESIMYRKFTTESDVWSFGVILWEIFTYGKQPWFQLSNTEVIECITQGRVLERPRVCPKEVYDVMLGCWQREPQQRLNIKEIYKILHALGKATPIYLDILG
Chain of AP2-associated protein kinase 1 (Homo sapiens) (Q2M2I8 whole entry, looked up): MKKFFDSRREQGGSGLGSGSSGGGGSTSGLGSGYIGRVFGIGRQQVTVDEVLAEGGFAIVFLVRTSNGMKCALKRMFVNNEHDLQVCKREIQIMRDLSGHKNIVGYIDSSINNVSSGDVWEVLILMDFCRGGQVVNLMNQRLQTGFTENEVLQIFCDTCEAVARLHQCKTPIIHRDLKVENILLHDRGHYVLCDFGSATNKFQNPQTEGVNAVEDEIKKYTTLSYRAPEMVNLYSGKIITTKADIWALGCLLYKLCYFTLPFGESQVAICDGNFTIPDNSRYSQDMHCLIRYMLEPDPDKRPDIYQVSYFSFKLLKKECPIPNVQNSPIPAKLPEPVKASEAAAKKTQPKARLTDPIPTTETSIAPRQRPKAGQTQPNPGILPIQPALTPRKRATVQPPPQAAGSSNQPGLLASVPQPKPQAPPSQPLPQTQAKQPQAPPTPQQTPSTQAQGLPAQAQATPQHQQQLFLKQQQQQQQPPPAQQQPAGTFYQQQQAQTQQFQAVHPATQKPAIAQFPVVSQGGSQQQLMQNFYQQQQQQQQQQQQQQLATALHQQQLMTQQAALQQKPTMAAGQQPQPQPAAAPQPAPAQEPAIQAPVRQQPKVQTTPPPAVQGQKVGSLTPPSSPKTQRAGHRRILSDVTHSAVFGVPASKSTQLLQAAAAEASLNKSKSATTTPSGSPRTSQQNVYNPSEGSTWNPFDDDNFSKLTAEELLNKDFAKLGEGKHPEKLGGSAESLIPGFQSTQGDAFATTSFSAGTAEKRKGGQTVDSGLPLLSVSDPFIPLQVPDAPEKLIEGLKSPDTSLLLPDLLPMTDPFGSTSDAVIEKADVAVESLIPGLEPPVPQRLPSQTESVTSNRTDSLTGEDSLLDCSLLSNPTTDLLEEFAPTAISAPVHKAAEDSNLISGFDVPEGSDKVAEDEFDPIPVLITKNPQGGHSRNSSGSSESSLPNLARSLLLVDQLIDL
Chain of Serine/threonine-protein kinase RIO2 (Homo sapiens) (Q9BVS4 whole entry, looked up): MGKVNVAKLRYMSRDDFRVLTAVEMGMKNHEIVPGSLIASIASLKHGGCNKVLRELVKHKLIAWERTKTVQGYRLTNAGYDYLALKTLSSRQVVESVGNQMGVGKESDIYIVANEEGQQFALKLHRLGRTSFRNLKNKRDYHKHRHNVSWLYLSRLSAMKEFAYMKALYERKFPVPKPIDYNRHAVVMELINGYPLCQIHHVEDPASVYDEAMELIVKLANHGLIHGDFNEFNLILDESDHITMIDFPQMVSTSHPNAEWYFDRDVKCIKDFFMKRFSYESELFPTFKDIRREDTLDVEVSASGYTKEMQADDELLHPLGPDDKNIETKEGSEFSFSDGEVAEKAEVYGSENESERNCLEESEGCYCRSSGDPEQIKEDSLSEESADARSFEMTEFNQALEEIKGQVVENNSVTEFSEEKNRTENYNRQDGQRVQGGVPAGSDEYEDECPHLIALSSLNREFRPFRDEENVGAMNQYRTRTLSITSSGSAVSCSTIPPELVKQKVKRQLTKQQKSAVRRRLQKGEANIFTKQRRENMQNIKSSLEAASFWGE
Chain of Serine/threonine-protein kinase PAK 3 (Homo sapiens) (O75914 whole entry, looked up): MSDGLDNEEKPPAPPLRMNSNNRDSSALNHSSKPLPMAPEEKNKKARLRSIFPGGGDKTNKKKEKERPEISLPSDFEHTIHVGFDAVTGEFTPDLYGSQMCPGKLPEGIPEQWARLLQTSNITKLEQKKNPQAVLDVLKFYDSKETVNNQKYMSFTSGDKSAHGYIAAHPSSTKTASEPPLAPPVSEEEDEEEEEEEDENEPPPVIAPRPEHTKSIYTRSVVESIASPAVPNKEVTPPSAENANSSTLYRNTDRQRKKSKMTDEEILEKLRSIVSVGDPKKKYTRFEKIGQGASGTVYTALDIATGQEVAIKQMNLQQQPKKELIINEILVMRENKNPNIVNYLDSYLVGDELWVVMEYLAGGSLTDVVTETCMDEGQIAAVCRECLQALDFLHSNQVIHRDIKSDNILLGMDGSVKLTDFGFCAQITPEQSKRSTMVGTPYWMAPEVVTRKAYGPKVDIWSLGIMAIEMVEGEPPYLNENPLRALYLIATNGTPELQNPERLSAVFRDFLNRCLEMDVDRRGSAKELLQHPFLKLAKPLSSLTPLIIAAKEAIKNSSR
Chain of Tyrosine-protein kinase Fes/Fps (Homo sapiens) (P07332 whole entry): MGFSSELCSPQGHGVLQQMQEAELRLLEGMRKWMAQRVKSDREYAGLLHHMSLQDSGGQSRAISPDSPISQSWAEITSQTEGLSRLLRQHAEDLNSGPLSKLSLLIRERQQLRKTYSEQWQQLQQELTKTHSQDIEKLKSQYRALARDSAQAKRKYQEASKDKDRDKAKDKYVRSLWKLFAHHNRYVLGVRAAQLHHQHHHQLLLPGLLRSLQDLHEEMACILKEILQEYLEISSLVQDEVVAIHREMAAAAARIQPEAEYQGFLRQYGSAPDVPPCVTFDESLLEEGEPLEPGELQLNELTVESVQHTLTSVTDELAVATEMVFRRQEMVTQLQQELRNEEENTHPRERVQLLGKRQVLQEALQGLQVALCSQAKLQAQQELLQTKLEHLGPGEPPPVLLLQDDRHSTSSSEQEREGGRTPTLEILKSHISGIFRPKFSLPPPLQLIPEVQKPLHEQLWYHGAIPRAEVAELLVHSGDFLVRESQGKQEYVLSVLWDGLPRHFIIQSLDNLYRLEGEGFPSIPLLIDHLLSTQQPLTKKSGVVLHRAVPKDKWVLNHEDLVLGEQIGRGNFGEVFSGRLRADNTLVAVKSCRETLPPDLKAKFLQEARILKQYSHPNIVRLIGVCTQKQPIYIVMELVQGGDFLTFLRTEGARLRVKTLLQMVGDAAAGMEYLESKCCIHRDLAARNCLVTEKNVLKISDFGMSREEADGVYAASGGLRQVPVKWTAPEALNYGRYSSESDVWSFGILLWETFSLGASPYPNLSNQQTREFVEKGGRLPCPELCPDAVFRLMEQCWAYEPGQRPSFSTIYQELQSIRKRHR
Chain of Non-receptor tyrosine-protein kinase TNK1 (Homo sapiens) (Q13470 whole entry): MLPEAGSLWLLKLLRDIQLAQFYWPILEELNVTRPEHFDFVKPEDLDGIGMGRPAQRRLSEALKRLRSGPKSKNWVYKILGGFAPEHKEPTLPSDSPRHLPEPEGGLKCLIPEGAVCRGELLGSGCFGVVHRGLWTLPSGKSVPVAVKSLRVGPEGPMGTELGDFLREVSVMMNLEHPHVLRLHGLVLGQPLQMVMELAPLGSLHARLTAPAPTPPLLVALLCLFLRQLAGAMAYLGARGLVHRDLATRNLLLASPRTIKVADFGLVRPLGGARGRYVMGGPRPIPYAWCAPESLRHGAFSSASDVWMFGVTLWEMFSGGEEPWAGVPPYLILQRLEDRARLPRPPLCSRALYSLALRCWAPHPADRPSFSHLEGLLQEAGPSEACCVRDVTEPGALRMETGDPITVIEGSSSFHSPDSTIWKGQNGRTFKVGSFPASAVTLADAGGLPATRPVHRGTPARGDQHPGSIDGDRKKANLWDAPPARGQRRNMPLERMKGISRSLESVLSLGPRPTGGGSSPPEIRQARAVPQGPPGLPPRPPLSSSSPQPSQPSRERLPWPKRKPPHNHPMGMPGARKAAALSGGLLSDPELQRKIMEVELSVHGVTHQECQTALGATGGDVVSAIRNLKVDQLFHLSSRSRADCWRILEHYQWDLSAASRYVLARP

CC#CC(=O)N1CCC[C@H]1c1nc(-c2ccc(C(=O)Nc3ccccn3)cc2)c2c(N)nccn12 [ACALABRUTINIB]
Activity [1]: 86% | Activity [2]: 94% | Activity [3]: 92% | Activity [4]: 93% | Activity [5]: 75% | Activity [6]: 85% | Activity [7]: 94% | Activity [8]: 94% | Activity [9]: 94% | Activity [10]: 100% | Activity [11]: 86% | Activity [12]: 90% | Activity [13]: 86% | Activity [14]: 87% | Activity [15]: 78% | Activity [16]: 73% | Activity [17]: 94% | Activity [18]: 86% | Activity [19]: 80% | Activity [20]: 70% | Activity [21]: 90% | Activity [22]: 99% | Activity [23]: 83% | Activity (Splenocyte): Active | Activity [24]: 76%
